High-throughput results from PubChem BioAssay.
MrgX1 antagonist: antagonists of human MrgX1 receptor, primary screen, HEK293 cells, Fluo-4 calcium flux; BAM8-22 antagonism; active compounds read low; Mas-related G-protein coupled receptor member X1 (Homo sapiens), Q96LB2; B-score at 10 µM; 310,000 tested, 1.3% active;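 active means calcium-response B-score plate-corrected more than 3 library SD below zero, starting fluorescence within 5 deviations, no agonist response on first addition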;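 further: peak minus trough fluorescence over baseline after final BAM8-22 challenge near maximal dose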
Target sequence (Q96LB2 whole entry, looked up): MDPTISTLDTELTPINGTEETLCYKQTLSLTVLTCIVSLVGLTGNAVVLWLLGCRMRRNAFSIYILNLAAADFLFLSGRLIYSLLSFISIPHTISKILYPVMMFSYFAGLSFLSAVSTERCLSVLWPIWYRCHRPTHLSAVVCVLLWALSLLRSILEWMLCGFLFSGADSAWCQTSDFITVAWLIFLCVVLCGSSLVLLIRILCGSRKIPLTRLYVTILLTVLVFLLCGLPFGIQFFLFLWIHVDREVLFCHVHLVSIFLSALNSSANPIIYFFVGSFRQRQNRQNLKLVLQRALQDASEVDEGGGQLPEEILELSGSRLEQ
RGS4 inh: RGS4 inhibitors, primary screen, cell-based, HEK293 M3R inducible RGS4, calcium flux | Fluo-4 calcium flux; active compounds read high; triggered by carbachol at its EC20 | B-score at 10 µM | 310,000 tested, 0.45% active | AID 463165, 2010;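 active means B-score, a plate-corrected calcium signal, over three deviations above library mean, with baseline fluorescence within five deviations of library mean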;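 further: RGS4 expression induced by doxycycline in cells with stable M3 receptor; B-score is computed from the integrated fluorescence ratio over baseline after carbachol; higher B-score means a larger calcium signal and so more RGS4 inhibition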
Target sequence (P49798 whole entry, looked up): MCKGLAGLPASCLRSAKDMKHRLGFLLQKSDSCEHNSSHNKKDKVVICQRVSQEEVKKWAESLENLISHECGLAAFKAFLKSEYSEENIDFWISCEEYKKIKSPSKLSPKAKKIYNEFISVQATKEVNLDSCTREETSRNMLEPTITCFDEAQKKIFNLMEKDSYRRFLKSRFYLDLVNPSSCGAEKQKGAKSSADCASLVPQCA
MrgX1 ag: agonists of human MrgX1 receptor, primary screen, HEK293 cells, Fluo-4 calcium flux | 310,000 tested, 0.44% active | Mas-related G-protein coupled receptor member X1 (Homo sapiens), Q96LB2 | B-score at 10 µM | Fluo-4 calcium fluorescence, agonist mode; active compounds read high;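 active means calcium response B-score plate-corrected fluorescence ratio at least 3 library SD, with starting fluorescence B-score inside 5 SD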
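System – MrgX1-expressing HEK293 cells · Incubation – cells plated overnight, dye loaded 0.5 h 37 °C, 0.5 h room temperature · Technique – kinetic Fluo-4 NW fluorescence of intracellular calcium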
RGS4 pot: RGS4 potentiators or activators, primary screen, cell-based, HEK293 M3R inducible RGS4, calcium flux. carbachol calcium flux Fluo4; active compounds read low. B-score at 10 µM. 310,000 tested, 0.92% active;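 active means B-score of the integrated calcium signal more than 4 SD below the library mean, with starting fluorescence not abnormally high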;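 further: negative B-score means reduced calcium response which marks RGS4 activation or potentiation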
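Assay system: Inducible-RGS4 HEK293 cells carrying M3 receptor | Schedule: Compound preincubation 20 min at room temperature before agonist | Signal: Kinetic calcium fluorescence imaging with Fluo4-AM dye, 2 µM | Read-out basis: B score from integrated fluorescence ratio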
MrgX1 PAM: positive allosteric modulators of MrgX1, primary screen, HEK293 cells, Fluo-4 calcium flux. Mas-related G-protein coupled receptor member X1 (Homo sapiens), Q96LB2. FDSS; active compounds read high. B-score at 10 µM. 310,000 tested, 0.63% active. AID 588675, 2011;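 active means plate-corrected calcium response at least 3 library SD above typical, normal starting fluorescence, not activating the receptor alone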;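 further: compound read alongside a low EC10 to EC30 dose of BAM8-22 agonist; peak minus trough fluorescence over baseline measured at the second addition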
Numbers stand for hits; n = inactive; x = no result given. This is a sample that favours compounds with a hit; in the whole collection about 3.5% have one here.

SMILES | MrgX1 antagonist | RGS4 inh | MrgX1 ag | RGS4 pot | MrgX1 PAM
CC(C)c1[nH]nc2c1C(c1cccnc1)C(C#N)=C(N)O2 (stereo unspecified) | n | n | n | n | n
O=C(CCC(=O)N1CCCC1)N1CCCC1 | n | n | n | n | n
COc1ccccc1OCC(=O)N/N=C/c1c(O)ccc2ccccc12 | n | n | n | -7.6 | n
O=C(O)CN1CCc2ccccc2C1 | n | n | n | n | n
CC(NC(=O)/C(=C/c1ccc2c(c1)OCO2)NC(=O)c1cccc([N+](=O)[O-])c1)C(=O)O (stereo unspecified) | n | n | n | n | n
Oc1ccc2ccccc2c1C=Nc1ccc(Cl)cn1 | n | n | n | n | n
CCOc1ccc(S(=O)(=O)Nc2ccc(C(=O)NCC(C)(C)N3CCOCC3)cc2)cc1 | -4.9 | n | n | n | n
CN(C)CCCN1c2ccccc2Sc2ccc(C(F)(F)F)cc21 | n | n | n | -8.33 | n
N#C/C(=C/c1ccc(C(=O)O)cc1)C(=O)Nc1ccccc1 | n | n | n | n | n
O=C(CN1CCN(c2nc(-c3ccccc3)cs2)CC1)NNC(=O)c1ccco1 | n | n | n | n | n
S=C(Nc1cccc(Cl)c1)Nc1ccccc1Oc1ccccc1 | -5.83 | n | n | n | n
COc1cc(C(=O)N/N=C/c2ccc3c(c2)c2ccccc2n3C)ccc1O | n | n | n | n | n
CCOC(=O)c1cnc2c(C)c(Cl)ccc2c1NCCCN1CCOCC1 | n | n | n | n | 9.1
O=Cc1ccc(N2N=C(c3ccccc3)CC2c2ccccc2)cc1 (stereo unspecified) | n | n | n | -9.96 | n
O=c1c(Br)c(N2CCCCC2)cnn1-c1ccccc1 | n | n | n | n | n
O=C(NCCN1C(=O)S/C(=C\c2ccc(Cl)c([N+](=O)[O-])c2)C1=O)C1=COCCO1 | n | n | n | n | n
Nc1cc2c3c(cccc3c1)C(=O)N(CCN1CCCC1)C2=O | -4.7 | n | n | n | n
O=C1c2ccccc2C(=O)c2c1ccc(C(=O)N1CCCCC1)c2NCCO | n | n | n | n | 7
CCc1nnc(NS(=O)(=O)c2ccc(NC(=S)NC(=O)/C=C/c3ccc(C(C)C)cc3)cc2)s1 | n | n | n | -9.67 | n
COc1ccc(CNC(=O)CN(Cc2ccc(OC)cc2)C(=O)CCC(=O)Nc2ccccn2)cc1 | n | n | n | n | n
Cc1ccc(-c2csc3ncnc(NCCC(=O)O)c23)cc1 | n | n | n | n | n
Cc1ccc2nc(/C(C#N)=C/c3ccc(O)c(O)c3)[nH]c2c1 | n | n | 35 | n | n
CCC(O)(CCN1CCCCC1)c1ccccc1 (stereo unspecified) | n | n | n | -7 | n
CCn1c(SCC(=O)Nc2ccc3c(c2)OCCO3)nnc1-c1ccco1 | n | n | n | n | n
Cc1oc(-c2ccccc2F)nc1CS(=O)(=O)CC(=O)NC1CCCC1 | n | n | n | n | n
SMILES | MrgX1 antagonist | RGS4 inh | MrgX1 ag | RGS4 pot | MrgX1 PAM
N#C/C(=C\c1ccc(-c2ccc(C(=O)O)cc2)o1)C(=O)Nc1ccc(F)cc1 | -4.61 | n | n | n | n
CC(C)C(CCNC1CCN(C)CC1)c1ccc(Cl)cc1 (stereo unspecified) | n | n | n | n | n
COc1ccccc1C(=O)COC(=O)CCNS(=O)(=O)c1ccc(C)c(C)c1 | n | n | n | n | n
Cn1ccnc1C1CCCCN1C(=O)c1cc(COc2ccc(F)cc2Cl)on1 (stereo unspecified) | n | n | n | -7.44 | n
COc1ccccc1/C=C(\C#N)C(=O)c1cccn1C | n | n | 32 | n | n
Cc1cc(OCC(=O)N2CCN(c3ccccn3)CC2)c(C)cc1Br | n | n | n | n | n
COCCN(C(=O)COC(=O)Cc1ccc(Cl)cc1Cl)c1c(N)n(Cc2ccccc2)c(=O)[nH]c1=O | n | n | n | n | n
Cc1cc(C(=O)CSc2nncs2)c(C)n1-c1c(C)n(C)n(-c2ccccc2)c1=O | n | n | n | -9.4 | n
O=C(c1cc(-c2ccncc2)nc2ccc(Br)cc12)N1CCN(c2ccccn2)CC1 | n | n | n | n | n
CCOC(=O)C(C)NC(=O)CCc1nnc2ccc(N3CCC(C)CC3)nn12 (stereo unspecified) | n | n | n | n | n
CCOc1cc(/C=C2\CN(C)C/C(=C\c3ccc(O)c(OCC)c3)C2=O)ccc1O | n | n | n | n | n
COc1ccc(CN(CCC(c2ccc(F)cc2)C2CCOC(C)(C)C2)C(=O)c2ccco2)cc1 (stereo unspecified) | n | n | n | -8.2 | n
O=C(CSCc1cccc(Br)c1)N/N=C/c1ccc2c(c1)OCO2 | -5.38 | n | n | n | n
CCOc1ccc(N(CC(=O)N2CCc3ccccc32)S(=O)(=O)c2c(C)noc2C)cc1 | n | n | n | n | n
O=C1/C(=C\c2cc(Cl)c(O)c(Cl)c2)SC(=S)N1Cc1ccccc1 | n | n | n | n | n
Cc1ccc(C(=O)N/C(=C/c2ccc(Cl)cc2)C(=O)N2CCOCC2)cc1 | n | n | n | n | n
COc1cc(/C=C2/C(=O)ON=C2C)cc(Cl)c1O | n | n | 40 | n | n
Cc1cc(OCCN2CCC(Cc3ccccc3)CC2)ccc1[N+](=O)[O-] | n | n | n | -7.97 | n
O=C(c1cccs1)N1CCC(c2ccccc2)C1 (stereo unspecified) | n | n | n | n | n
CCNc1nc(N2CCCC2)nc(N2CCCC2)n1 | n | n | n | n | n
O=C(CC1NC(=O)NC1=O)Nc1ccc(Cl)cc1 (stereo unspecified) | n | n | n | n | n
O=C1COc2ccc(N3C(=O)C=CC3=O)cc2N1 | n | 4.98 | n | n | n
OCCn1c(C(F)(F)F)nc2ccccc21 | n | n | n | n | n
O=[N+]([O-])/C=C/c1c(OCc2ccccc2)ccc2ccccc12 | n | 13.1 | n | n | n
O=C(NCc1ccc(F)cc1)C(c1ccccc1)N(CC1CCCO1)C(=O)Cn1nnc2ccccc21 (stereo unspecified) | n | n | n | n | n
SMILES | MrgX1 antagonist | RGS4 inh | MrgX1 ag | RGS4 pot | MrgX1 PAM
CCn1nc(CC(=O)Nc2ccc(-n3cnnn3)c(OC)c2)c2ccccc2c1=O | -5.2 | n | n | n | n
COc1cccc(NC(=O)C(c2ccccc2)N2CCCCC2)c1 (stereo unspecified) | n | n | n | -7.03 | n
O=C(CN1CCCCC1)Nc1cccc(Cl)c1 | n | n | n | n | n
CCc1ccc(CN2CCC(N3CCC(C(=O)N4CCCC4)CC3)CC2)o1 | n | n | n | n | n
O=C(O)c1cccc(N2C(=O)c3ccc(C(=O)c4cccc([N+](=O)[O-])c4)cc3C2=O)c1 | n | n | n | n | n
CC(C)[C@H](NC(=O)[C@@H]1Cc2ccccc2CN1)C(=O)Nc1ccc2c(c1)OCO2 | n | n | n | n | n
